Reference: publication PMC2773291 (Journal of medicinal chemistry, 2009)
Peptide text beside a SMILES is read from it. * marks the point of attachment. Pyropheophorbide(a) = C=Cc1c(C)c2cc3nc(c4c5[nH]c(cc6nc(cc1[nH]2)C(C)=C6CC)c(C)c5C(=O)C4)[C@@H](CCC(=O)*)[C@@H]3C; X1 = CCN(CC)c1ccc2nc3ccc(N=Nc4ccc(N(C)CCCC(=O)*)cc4)cc3[n+](-c3ccccc3)c2c1

Key:
HEK-mFAP tumor = assay: Mouse xenograft in vivo imaging and ex vivo validation, HEK-mFAP tumor; parameters: species or system nude mice
Outline: (§1)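 Athymic female nude mice carried 1 × 10^7 FAP-transfected HEK293 cells on the left flank and 1 × 10^7 vector cells on the right, or FAP cells on both flanks. After 3 weeks (tumors 5–10 mm) mice received 4 days of low-fluorescence diet and ketamine/acepromazine anaesthesia. Probe (25 nmol in 30 μL aqueous, 2 μL DMSO, 0.5 μL Tween 80) was injected intratumorally at several sites. Imaging before and at intervals to 24 h used ex 650 nm, em ≥700 nm, 200 ms exposure; signal normalised to exposure time and ROI area.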

HEK-Vector cells (FAP−) = assay: Confocal microscopic studies, HEK-Vector cells; assay type: cell-based, human; settings: 25 μM, 6 h, 37°C, FBS-free medium
Outline: (§2)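 HEK293 stably carrying empty vector, grown in DMEM with 10% FBS, 2 mM L-glutamine and hygromycin B 200 μg mL−1. Cells seeded at 1.5 × 10^4/well for 2 days, then kept overnight in FBS-free DMEM. Probe was diluted in this conditioned medium to 25 μM and applied 6 h at 37°C, 5% CO2. Cells were fixed in 3% formaldehyde (20 min, dark), DAPI-mounted, and imaged confocally (405 and 633 nm lasers).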

[1] = tested on: HT29 tumor (FAP on stromal fibroblasts); assay: HT29 mouse xenograft in vivo imaging and frozen-section microscopy; parameters: species or system nude mouse
murine FAP (mFAP) = target: T1, murine FAP (mFAP) (Mus musculus, UniProt P97321); assay: Activation of FAP-PPB by murine FAP in buffer; assay type: biochemical
T1 sequence (P97321 26-761 limits assumed): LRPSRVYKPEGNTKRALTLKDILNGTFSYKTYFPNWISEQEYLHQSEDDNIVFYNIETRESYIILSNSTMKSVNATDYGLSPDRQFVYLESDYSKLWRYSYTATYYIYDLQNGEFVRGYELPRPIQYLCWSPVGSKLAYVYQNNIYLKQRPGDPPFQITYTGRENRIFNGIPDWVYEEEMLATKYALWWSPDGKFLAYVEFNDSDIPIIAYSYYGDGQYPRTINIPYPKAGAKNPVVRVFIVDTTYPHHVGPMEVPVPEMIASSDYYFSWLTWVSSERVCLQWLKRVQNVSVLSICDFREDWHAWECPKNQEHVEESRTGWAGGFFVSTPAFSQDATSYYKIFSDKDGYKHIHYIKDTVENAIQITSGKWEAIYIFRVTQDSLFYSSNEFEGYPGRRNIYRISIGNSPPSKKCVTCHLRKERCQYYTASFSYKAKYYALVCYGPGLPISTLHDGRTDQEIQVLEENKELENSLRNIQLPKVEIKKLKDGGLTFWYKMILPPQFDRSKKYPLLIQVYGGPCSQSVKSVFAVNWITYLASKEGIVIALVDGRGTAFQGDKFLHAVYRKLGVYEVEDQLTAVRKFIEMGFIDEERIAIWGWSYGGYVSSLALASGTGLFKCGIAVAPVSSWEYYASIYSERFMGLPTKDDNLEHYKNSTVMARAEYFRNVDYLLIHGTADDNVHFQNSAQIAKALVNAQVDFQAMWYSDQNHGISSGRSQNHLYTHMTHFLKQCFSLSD
Outline: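 In-house expressed, purified murine FAP (2 μg) incubated with probe (1 nmol, predissolved in 2.5 μL DMSO plus 0.5 μL Tween 80, then 1 mL 0.12 M NaCl/0.12 M TRIS, pH 7.37); probe:enzyme about 50:1. Fluorescence followed in real time at 37°C (ex 650 nm, em 675 nm). Cleavage also tracked by HPLC-MS every 30 min until complete.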

HEK-Vector tumor = assay: Mouse xenograft in vivo imaging and ex vivo validation, HEK-Vector tumor; parameters: species or system nude mice
Outline: as §1

[2] = tested on: HEK-mFAP and HEK-Vector cells; assay: Flow cytometric studies, HEK-mFAP versus HEK-Vector cells; assay type: cell-based, human; settings: 6.25 μM
Outline: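 Transfected HEK293 lines (murine FAP or empty vector) seeded at about 7 × 10^5 cells/well for 2 days, then kept overnight in FBS-free DMEM. Probe diluted in this conditioned medium to 6.25 μM and applied 1, 2, 4, 6 or 24 h at 37°C. Cells were centrifuge-washed three times, fixed in 2% paraformaldehyde for 10 min, and read by flow cytometry (ex 633 nm, em 660–690 nm; 10000 cells). Three independent experiments.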

[3] = target: dipeptidyl peptidase IV (DPPIV) (Homo sapiens, UniProt P27487); assay: Stability of FAP-PPB toward DPPIV; settings: FAP-PPB 1 nmol in 1 mL 20mM TRIS pH 7.5, PPB:DPPIV = 228:1, 37 °C
Chain of dipeptidyl peptidase IV (DPPIV) (P27487 29-766 limits assumed, species assumed): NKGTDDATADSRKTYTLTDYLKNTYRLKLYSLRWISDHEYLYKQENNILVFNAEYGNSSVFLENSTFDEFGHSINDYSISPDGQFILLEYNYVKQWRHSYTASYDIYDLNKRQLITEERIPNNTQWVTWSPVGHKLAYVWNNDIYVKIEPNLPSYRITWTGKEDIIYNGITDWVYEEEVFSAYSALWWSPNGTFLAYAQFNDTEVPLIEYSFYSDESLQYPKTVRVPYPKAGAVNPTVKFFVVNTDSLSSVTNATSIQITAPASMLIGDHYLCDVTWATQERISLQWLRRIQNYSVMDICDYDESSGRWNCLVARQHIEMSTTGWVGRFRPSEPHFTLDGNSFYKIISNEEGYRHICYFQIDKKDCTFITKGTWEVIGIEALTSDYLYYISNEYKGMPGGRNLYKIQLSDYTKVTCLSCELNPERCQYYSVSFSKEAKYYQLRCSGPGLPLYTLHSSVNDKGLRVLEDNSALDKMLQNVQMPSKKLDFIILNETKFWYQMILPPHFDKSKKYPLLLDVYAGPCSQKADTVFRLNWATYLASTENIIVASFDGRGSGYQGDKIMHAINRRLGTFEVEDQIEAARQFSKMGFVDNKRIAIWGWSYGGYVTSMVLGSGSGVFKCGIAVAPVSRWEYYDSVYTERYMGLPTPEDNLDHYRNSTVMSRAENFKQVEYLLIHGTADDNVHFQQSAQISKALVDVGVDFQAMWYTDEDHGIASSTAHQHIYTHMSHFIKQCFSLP

HEK-mFAP cells (FAP+) [4] = assay: HPLC-MS of culture media after incubation with HEK-mFAP cells; assay type: cell-based, human; settings: for cleavage in culture media of HEK-mFAP cells (HPLC-MS): media after incubation for the confocal study, 25 μM, 6 h
Outline: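 Probe-containing FAP-expressing HEK293 culture media were collected after incubation and analysed by HPLC-MS for cleaved probe. One set came from flow cytometry (6.25 μM in FBS-free DMEM, up to 24 h, 37°C). The other came from confocal work (25 μM, 6 h, 37°C).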

HEK-Vector cells = assay: In vitro photocytotoxicity; assay type: cell-based, human; settings: for photocytotoxicity toward HEK-Vector cells in the presence of light: FAP-PPB 8 μM, FAP-PP 4 μM, 2D-FAP-PPB 8 μM, 2 J cm^−2, MTT
HEK-mFAP cells (FAP+) [5] = assay: Confocal microscopic studies, HEK-mFAP cells; assay type: cell-based, human; settings: 25 μM, 6 h, 37°C, FBS-free medium
Outline: as §2, with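 “expressing full-length wild-type murine FAP,” for “carrying empty vector,”, “G418” for “hygromycin B”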

HEK-mFAP cells = assay: In vitro photocytotoxicity; assay type: cell-based, human; settings: for photocytotoxicity toward HEK-mFAP cells in the presence of light: FAP-PPB 8 μM, FAP-PP 4 μM, 2D-FAP-PPB 8 μM, 2 J cm^−2, MTT
tumor site = assay: Tumor accumulation after intravenous tail-vein injection; assay type: in vivo
mFAP = target: T2, mFAP (Mus musculus, UniProt P97321); assay: mFAP activity assay; assay type: biochemical, murine; settings: 37°C
T2 sequence (P97321 26-761 limits assumed): T1 sequence (P97321 26-761 limits assumed)
Outline: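 Probe at 0.1, 0.3, 0.5, 0.7, 1, 2 and 6 μM (predissolved in 2.5 μL DMSO plus 0.5 μL Tween 80, then 1 mL 0.12 M NaCl/0.12 M TRIS, pH 7.37) was incubated with murine FAP (2 μg) at 37°C. Fluorescence was read continuously (ex 650, em 675 nm). After 1 h, 10 μg enzyme was added and reading continued 2 h. Triplicates were run. Vmax, Km, kcat and kcat/Km came from nonlinear Michaelis-Menten fits of initial rates (10% substrate depleted).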

[6] = Quenching efficiency measurements; assay type: physicochemical; settings: FAP-PP quenched by free BHQ3 in DMSO; slope of linear Stern-Volmer plot
Outline: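 Unquenched peptide-photosensitizer (1 μM in DMSO) was mixed with varying concentrations of free BHQ3 quencher. Fluorescence was corrected using absorbance at the excitation and emission wavelengths. Data were fitted to F0/F = 1 + KSV[Q], and KSV was taken from the slope of the Stern-Volmer plot.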

[7] = 10 micron frozen sections, 24 h post-injection
[8] = tumor homogenized, DMSO extract, 24 h post-injection of 25 nmol intra-tumor

## C=Cc1c(C)c2cc3nc(c4c5[nH]c(cc6nc(cc1[nH]2)C(C)=C6CC)c(C)c5C(=O)C4)[C@@H](CCC(=O)N[C@H](C(=O)N[C@@H](CO)C(=O)NCC(=O)N1CCC[C@H]1C(=O)N[C@@H](CC(N)=O)C(=O)N[C@@H](CCC(N)=O)C(=O)N[C@@H](CCC(=O)O)C(=O)N[C@@H](CCC(N)=O)C(=O)N[C@@H](CCCCNC(=O)CCCN(C)c1ccc(N=Nc2ccc4nc5ccc(N(CC)CC)cc5[n+](-c5ccccc5)c4c2)cc1)C(N)=O)[C@@H](C)O)[C@@H]3C [FAP-PPB, Pyro-TSGPNQEQK(BHQ3)] ({Pyropheophorbide(a)}-TSGPNQEQK(X1)-NH2; C-terminus assumed)
HEK-mFAP tumor; 25 nmol intra-tumor injection, in vivo fluorescence imaging
  time to activation of FAP-PPB in tumor: ≤ 5 min
HEK-mFAP tumor; [7]
  Pyro fluorescence in HEK-mFAP tumor frozen sections (confocal): strong Pyro’s fluorescence signal
HEK-Vector cells (FAP−)
  intracellular fluorescence in HEK-Vector cells (confocal): minimal fluorescence signal
[1]; 25 nmol intra-tumor injection, left flank
  in vivo fluorescence in HT29 tumor: strong fluorescence signal was observed immediately and it lasted for 24 h
[1]; after in vivo imaging
  Pyro fluorescence in HT29 tumor frozen section (confocal): bright Pyro’s fluorescence signals within both cancer cells and fibroblasts
Murine FAP (mFAP); HPLC-MS every 30 min, PPB:FAP about 50:1, TRIS buffer pH 7.37, 37°C
  time to complete cleavage by mFAP: 4 h
Murine FAP (mFAP); TRIS buffer pH 7.37, 37°C, complete fluorescence restoration
  fluorescence increase on complete cleavage by mFAP: 200 fold
HEK-Vector tumor; [7]
  Pyro fluorescence in HEK-Vector tumor frozen sections (confocal): very weak signal
HEK-Vector tumor; 24 h post injection, fluorescence intensity per exposure time at tumor site
  fluorescence signal in HEK-Vector tumor relative to HEK-mFAP tumor: about half
HEK-Vector tumor; [8]
  cleavage in HEK-Vector tumor extract (HPLC-MS): no cleavage was observed
[2]; 1 to 24 h, both cell lines, no light
  dark toxicity (distribution and shape of cells in flow cytometry): does not have dark toxicity to both cell lines
[2]; flow cytometry, 1 h incubation
  fluorescence intensity in HEK-mFAP cells compared to HEK-Vector cells: about 8 fold
[3]; 2 h, HPLC-MS
  HPLC analysis after incubation with DPPIV: only a single peak corresponding to the intact FAP-PPB
[3]; over 2 h
  fluorescence intensity change on incubation with DPPIV: No significant increase in fluorescence intensity
HEK-mFAP cells (FAP+) [4]; 6.25 μM, 24 h incubation, HPLC-MS, data not shown
  FAP-PPB cleaved in media after incubation with HEK-mFAP cells: approximately 70%
HEK-mFAP cells (FAP+) [4]
  cleavage in culture media of HEK-mFAP cells (HPLC-MS): two peaks corresponding to fragments Pyro-TSGP and NQEQK-BHQ3 were identified
HEK-Vector cells; 8 μM, 24 h, MTT
  cytotoxicity toward HEK-Vector cells in the absence of light: non-cytotoxic in the absence of light
HEK-Vector cells
  photocytotoxicity toward HEK-Vector cells in the presence of light: not in the HEK-Vector cells
HEK-mFAP cells (FAP+) [5]
  intracellular fluorescence in HEK-mFAP cells (confocal): bright intracellular fluorescence signal
HEK-mFAP cells; 8 μM, 24 h, MTT
  cytotoxicity toward HEK-mFAP cells in the absence of light: non-cytotoxic in the absence of light
HEK-mFAP cells; 8 μM, 24 h incubation, 670 nm laser, 130 mW cm^−2, 2 J cm^−2, MTT
  cell viability of HEK-mFAP cells with light: 55%
HEK-mFAP cells
  photocytotoxicity toward HEK-mFAP cells in the presence of light: significant photocytotoxicity
Tumor site
  accumulation at the tumor site: no selective accumulation
mFAP
  specificity constant (kcat/Km): 29200 M⁻¹ s⁻¹

## Pyro-TSGPNQEQK [FAP-PP]
[6]
  Stern-Volmer quenching constant (KSV): 5.3 × 10^4 mol^−1dm^3
HEK-Vector cells
  photocytotoxicity toward HEK-Vector cells in the presence of light: could kill both cell lines

## Pyro-TSGpnQEQK(BHQ3) [2D-FAP-PPB]
HEK-mFAP tumor; [8]
  cleavage in HEK-mFAP tumor extract (HPLC-MS): little non-specific cleavages
HEK-Vector cells (FAP−)
  intracellular fluorescence in HEK-Vector cells (confocal): no significant fluorescence
HEK-mFAP cells (FAP+) [4]
  cleavage in culture media of HEK-mFAP cells (HPLC-MS): no cleavage was observed
HEK-Vector cells
  photocytotoxicity toward HEK-Vector cells in the presence of light: essentially non-cytotoxic
HEK-mFAP cells (FAP+) [5]
  intracellular fluorescence in HEK-mFAP cells (confocal): no significant fluorescence
HEK-mFAP cells
  photocytotoxicity toward HEK-mFAP cells in the presence of light: essentially non-cytotoxic
